The results in this text go back to ChEMBL document CHEMBL4145524, “Chemoenzymatically synthesized GM3 analogues as potential therapeutic agents to recover nervous functionality after injury by inducing neurite outgrowth” (2018).

Assay [1] relates to PC-12. Briefly: Induction of neuritogenesis in NGF-induced rat PC12 cells assessed as neurite bearing cells at 10 uM cotreated with 25 ng/ml NGF after 72 hrs by inverted microscopic analysis relative to control. It is filed as functional. A digest of the protocol:
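PC12 cells plated on poly-L-lysine-coated wells at 2×10^4/well, switched to DMEM with 1% horse serum and 0.5% FBS for 24 h, then given compound together with NGF 25 ng/ml for 72 h. Inverted microscopy. Percentage of cells bearing at least one neurite twice the cell-body diameter, over ≥200 cells per sample; mean ± S.D., at least three experiments.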

The subject of assay [2] is PC-12. In words: Induction of neuritogenesis in rat PC12 cells assessed as neurite bearing cells at 10 uM after 72 hrs by inverted microscopic analysis relative to control. It is filed as functional. In outline: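 PC12 cells (ATCC; grown in DMEM, 10% heat-inactivated horse serum, 5% FBS, 37 °C, 5% CO2) seeded at 2×10^4/well on poly-L-lysine, attached 24 h, then 24 h in low-serum DMEM (1% horse serum, 0.5% FBS). Compound at 10 μM for 72 h, no NGF. Score cells with at least one neurite ≥2× cell-body diameter, ≥200 cells/sample; mean ± S.D., ≥3 repeats.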

Active and inactive are the calls of the source. No cut-off for these calls is given here.

In the case of `CCCCCCCCCCCCC/C=C/[C@@H](O)[C@@H](N)CO[C@@H]1O[C@H](CO[C@]2(C(=O)O)C[C@H](O)[C@@H](NC(C)=O)[C@H]([C@@H](O)[C@H](O)CO)O2)[C@@H](O)[C@H](O)[C@H]1O`, the Activity in assay [1] is above 30%; in assay [2], 26%.
In the case of `CCCCCCCCCCCCC/C=C/[C@@H](O)[C@H](CO[C@@H]1O[C@H](CO)[C@@H](O[C@@H]2O[C@H](CO)[C@H](O)[C@H](O[C@]3(C(=O)O)C[C@H](O)[C@@H](NC(=O)CCl)[C@H]([C@@H](O)[C@H](O)CO)O3)[C@H]2O)[C@H](O)[C@H]1O)NC(=O)CCCCCCCCCCCCCCCCC`, the result in assay [1] was inactive. Besides, the Activity in assay [2] is listed as 8%.
The matching figures for `CCCCCCCCCCCCC/C=C/[C@@H](O)[C@H](CO[C@@H]1O[C@H](CO[C@]2(C(=O)O)C[C@H](O)[C@@H](NC(C)=O)[C@H]([C@@H](O)[C@H](O)CO)O2)[C@@H](O)[C@H](O)[C@H]1O)NC(=O)CCCCCCCCCCCCCCCCC`: “inactive” and “inactive”.
Turning to `CCCCCCCCCCCCC/C=C/[C@@H](O)[C@@H](N)CO[C@@H]1O[C@H](CO)[C@H](O)[C@H](O[C@]2(C(=O)O)C[C@H](O)[C@@H](NC(C)=O)[C@H]([C@@H](O)[C@H](O)CO)O2)[C@H]1O`, the outcome in assay [1] was Active. In assay [2], the Activity amounted to 6%.
For `CCCCCCCCCCCCC/C=C/[C@@H](O)[C@@H](N)CO[C@@H]1O[C@H](CO[C@]2(C(=O)O)C[C@H](O)[C@@H](NC(C)=O)[C@H]([C@@H](O)[C@H](O)CO)O2)[C@H](O)[C@H](O)[C@H]1O`, in that order: “inactive” and 9%.
The matching figures for `CCCCCCCCCCCCC/C=C/[C@@H](O)[C@H](CO[C@@H]1O[C@H](CO)[C@H](O)[C@H](O[C@]2(C(=O)O)C[C@H](O)[C@@H](NC(C)=O)[C@H]([C@@H](O)[C@H](O)CO)O2)[C@H]1O)NC(=O)CCCCCCCCCCCCCCCCC`: “inactive” and “inactive”.
On to `CCCCCCCCCCCCC/C=C/[C@@H](O)[C@H](CO[C@@H]1O[C@H](CO[C@]2(C(=O)O)C[C@H](O)[C@@H](NC(C)=O)[C@H]([C@@H](O)[C@H](O)CO)O2)[C@H](O)[C@H](O)[C@H]1O)NC(=O)CCCCCCCCCCCCCCCCC`, for which the result in assay [1] and in assay [2] was inactive.
